Experimental data from different studies.
Protocols differ between the studies behind these lines.
HTR1E: 5-hydroxytryptamine receptor 1E (HTR1E, Homo sapiens, UniProt P28566)
AVPR2: Vasopressin V2 receptor (AVPR2, Homo sapiens, UniProt P30518)

CN(C)c1ncnc2c1ncn2[C@@H]1O[C@H](CO)[C@@H](O)[C@H]1O — EC50 (Adenosine receptor A3 (ADORA3, Homo sapiens, UniProt P0DMS8, I253Q); G protein activation, agonist): 46 µM
COc1ccccc1N1CCN(CCCCN2C(=O)c3ccccc3C2=O)CC1 — EC50 (HTR1E; G protein activation, agonist, BRET): 2.17 µM
CC(C)=CCn1cnc(=N)c2[nH]cnc21 — EC50 (G-protein coupled receptor 84 (GPR84, Homo sapiens, UniProt Q9NQS5); cAMP, agonist, luciferase): 32 µM
CCCc1ccc(/N=C(/Nc2nnc(C)s2)N2N=C(C)SC2c2ccc(C)cc2)cc1 (stereo not drawn) — EC50 (AVPR2; cAMP, positive allosteric modulator): 3.9 µM
CN1CCN2c3ncccc3Cc3ccccc3C2C1 (stereo not drawn) — EC50 (HTR1E; G protein activation, agonist, BRET): 0.755 µM
CC1=NN(/C(=N/c2nnc(C)s2)Nc2ccc(C)c(C)c2)C(c2ccc(F)c(C(F)(F)F)c2)S1 (stereo not drawn) — EC50 (AVPR2; cAMP, positive allosteric modulator): > 50 µM
CN(C)CCOC1=Cc2ccccc2Sc2ccc(Cl)cc21 — EC50 (HTR1E; G protein activation, agonist, BRET): 0.622 µM
CC1=NN(/C(=N\c2ccccc2F)Nc2nnc(C)s2)C(c2ccc(C)cc2)S1 (stereo not drawn) — EC50 (AVPR2; cAMP, positive allosteric modulator): 41.4 µM
CC(C)=CCNc1ncnc2c1ncn2[C@@H]1O[C@H](CO)[C@@H](O)[C@H]1O — EC50 (Adenosine receptor A3 (ADORA3, Homo sapiens, UniProt P0DMS8, V169L); G protein activation, agonist): 1.2 µM
